Data on five compounds can be found in ChEMBL document CHEMBL4680095, “Potent Antitumor Activities and Structure Basis of the Chiral β-Lactam Bridged Analogue of Combretastatin A-4 Binding to Tubulin” (J Med Chem, 2016).

In data set [1] the test system is A2780. The experiment in a line: Growth inhibition of human A2780 cells. The data set is classed as functional, cell-based.
Data set [2] concerns MDA-MB-231. The data set can be described thus: Growth inhibition of human MDA-MB-231 cells. The data set is classed as functional, cell-based.
Data set [3] deals with SK-OV-3. The experiment in a line: Growth inhibition of human SK-OV-3 cells. The data set is classed as functional, cell-based.
The test system of data set [4] is HeLa. The experiment in a line: Growth inhibition of human HeLa cells. The data set is classed as functional, cell-based.
The nature of data set [5]: Inhibition of pig brain tubulin polymerization incubated for 20 mins by spectrophotometry. It counts as tissue-based, Sus scrofa.
Data set [6] relates to A2780. The data set can be described thus: Antitumor activity against human A2780 cells xenografted in Balb/C mouse assessed as inhibition of tumor growth at 12.5 mg/kg, ip dosed once every 2 days. The note with it: time 2.0 day. The data set is classed as functional, organism-based. The method, boiled down: (§1)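 Xenograft model built by subcutaneous inoculation of A2780 cells into female Balb/C nude mice, then treated at 12.5 mg/kg. Read-outs named per line: tumor growth, main organs examined for abnormalities, body weight monitored.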

The nature of data set [7]: Toxicity in Balb/C mouse xenografted with human A2780 cells assessed as induction of body weight loss at 12.5 mg/kg, ip dosed once every 2 days. It counts as organism-based. The note with it: in vivo, 48 h, time 2 day. The procedure, abridged: as §1
In general terms: A xenograft is tissue or cells of one species grown in another, often human tumour cells in immunodeficient mice.

Data set [8] is described as follows: Toxicity in Balb/C mouse xenografted with human A2780 cells assessed as induction of abnormalities of visceral organs at 12.5 mg/kg, ip dosed once every 2 days. The data set is classed as organism-based. The note with it: in vivo, 48 h, time 2 day. The method, boiled down: as §1
A short description of data set [9]: Toxicity in Balb/C mouse. The note with it: in vivo.

SMILES strings stand for the structures. pIC50: −log10 of the molar value. Activity calls are given as the source filed them. The calls are words filed in the database; no cut-off is given here.

A word on the pIC50: it is the negative decadic logarithm of the IC50, by convention in mol/L. The low end stands for a high IC50, the high end for a low IC50. Usually LD50 stands for the dose at which mortality reaches 50%. The low end stands for greater toxicity, the high end for lower toxicity. Consider `COc1ccc([C@H]2[C@@H](C)C(=O)N2c2cc(OC)c(OC)c(OC)c2)cc1O`, for which the pIC50 in [1] is 7.51; in [2], 7.25; in [3], 7.24; in data set [4], 7.20; in data set [5] it was 5.46. Moreover, the TGI result in data set [6] was “Active”. Also, the Activity result in [7] and in [8] was “Non-Toxic” each time. The same compound gave an LD50 in data set [9] of more than 500 mg/kg.
Turning to `COc1ccc(/C=C\c2cc(OC)c(OC)c(OC)c2)cc1O` [COMBRETASTATIN A4], the pIC50 in data set [5] was 5.88.
Compound `COc1cc2c(c(OC)c1OC)-c1ccc(OC)c(=O)cc1[C@@H](NC(C)=O)CC2` [COLCHICINE] gave a 50% lethal dose (LD50) in [9] of 4 mg/kg.
For `C=C1C(=O)N(c2cc(OC)c(OC)c(OC)c2)[C@H]1c1ccc(OC)c(O)c1`, the pIC50 in data set [1] is 6.94; in data set [2], 6.51; in data set [3] it was 6.94; in [4] it was 6.61; in data set [5] it was 5.18.
For `C=C1C(=O)N(c2cc(OC)c(OC)c(OC)c2)[C@@H]1c1ccc(OC)c(O)c1`, the pIC50 in data set [1] was 5.34; in [2] it was less than 5.00; in data set [3], 5.46; in data set [4], 5.26; in data set [5], less than 4.00.
